ChEMBL document CHEMBL2150978, “Phosphorodiamidates as a promising new phosphate prodrug motif for antiviral drug discovery: application to anti-HCV agents” (J Med Chem, 2011)

Key:
Liver [1] = assay: Tmax in Sprague-Dawley rat liver assessed as 2'-C-methyl guanosine triphosphate level at 10 mg/kg, po up to 24 hrs by LC-MS/Ms analysis; format: ADME, organism-based; parameters: dose 10 mg/kg, route oral; conditions: in vivo
In short: (§1)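 Male Sprague-Dawley rats dosed orally by gavage at 10 mg/kg in 95% Capmul MCM/5% Tween 80. Livers collected terminally at eight time points up to 24 h and snap-frozen in liquid nitrogen. Liver 2′-C-methylguanosine triphosphate quantified by LC-MS/MS, linear over 100−4000 ng per gram of tissue (r² ≥ 0.99, ≥85% accuracy, ≤2% CV).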

[2] = Cytotoxicity against human HuH7 cells after 3 days; format: cell-based, Huh-7
In short: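 Huh7 replicon cells seeded at 2 × 10⁴ per well one day before dosing. Four-fold serial dilutions in growth medium, no-drug controls on each plate. Incubated 3 days at 37 °C, 5% CO₂. Viability read by CellTiter-Glo luminescence after 20 min with reagent.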

Hepatitis C virus = assay: Antiviral activity against Hepatitis C virus subtype 1b Con1 infected in human Huh7 cells assessed as inhibition of HCV replicon-encoded Renilla luciferase reporter activity after 72 hrs by HCV replicon assay; format: functional, organism-based, Hepacivirus hominis; conditions: Con1, Huh-7, 72 h
In short: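 Huh7 cells stably carrying a bicistronic subgenomic genotype 1b (Con1) replicon with Renilla luciferase reporter, seeded at 2 × 10⁴ cells/well the day before. Four-fold serial dilutions in growth medium, no-drug controls on each plate; 3 days at 37 °C, 5% CO₂. Luciferase reagent 20 min, then luminescence (RLU) read; EC₅₀ derived.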

Liver [3] = assay: Cmax in Sprague-Dawley rat liver assessed as 2'-C-methyl guanosine triphosphate level at 10 mg/kg, po up to 24 hrs by LC-MS/Ms analysis; format: ADME, organism-based; parameters: dose 10 mg/kg, route oral; conditions: in vivo; in short: as §1
Liver [4] = assay: Clast in Sprague-Dawley rat liver assessed as 2'-C-methyl guanosine triphosphate level at 10 mg/kg, po up to 24 hrs by LC-MS/Ms analysis; format: ADME, organism-based; parameters: dose 10 mg/kg, route oral; conditions: in vivo; in short: as §1
Liver [5] = assay: AUC (0 to t) in Sprague-Dawley rat liver assessed as 2'-C-methyl guanosine triphosphate level at 10 mg/kg, po up to 24 hrs by LC-MS/Ms analysis; format: ADME, organism-based; parameters: dose 10 mg/kg, route oral; conditions: in vivo; in short: as §1
[6] = Selectivity index, ratio of CC50 for human HuH7 cells to EC50 for Hepatitis C virus subtype 1b Con1; format: toxicity, cell-based, Huh-7; conditions: read-out: Ratio CC50/EC50
In short: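 Huh7 cells carrying a stable bicistronic subgenomic genotype 1b (Con1) HCV replicon with Renilla luciferase reporter, 2 × 10⁴ cells per well. Four-fold serial dilutions, 3 days at 37 °C, 5% CO₂. Replicon inhibition read by luciferase luminescence (RLU) and cytotoxicity by CellTiter-Glo in the same cell line. SI taken as CC50/EC50.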

[7] = Stability in phosphate buffer assessed as compound decomposition by HPLC; format: physicochemical
[8] = Drug metabolism in acetone-d6 and TRIZMA buffer at pH 7.4 assessed as (S)-2-((((2R,3R,4R,5R)-5-(2-amino-6-methoxy-9H-purin-9-yl)-3,4-dihydroxy-4-methyltetrahydrofuran-2-yl)methoxy)oxidophosphorylamino)propanoate level at 6.94 ppm at pH 7.4 after 1 hr by 31P NMR in presence of carboxypeptidase Y; format: physicochemical; conditions: pH 7.4, 1 h
In short: (§2)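 Compound (about 5 mg) in 200 μL acetone-d₆ plus 400 μL Trizma buffer pH 7.4. Baseline ³¹P NMR recorded, then 0.3−0.5 mg carboxypeptidase Y in 200 μL Trizma pH 7.4 added. Processing followed by ³¹P NMR kinetics. A buffer phosphate impurity peak stays constant throughout.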

[9] = Stability of the compound in triethylammonium bicarbonate buffer assessed as compound decomposition at pH 11 incubated for 17 hrs at 37 degC by [31P] NMR spectroscopy; format: physicochemical; conditions: pH 11, 17 h
In short: (§3)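 Base stability tested at pH 8.5 and at pH 11, both at 37 °C, followed by ³¹P NMR, with pH 11 samples followed to 17 h. Half-life estimated assuming first-order decay.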

[10] = Stability of the compound in triethylammonium bicarbonate buffer assessed as compound decomposition at pH 11 incubated at 37 degC by [31P] NMR spectroscopy; format: physicochemical; in short: as §3
[11] = Drug metabolism in acetone-d6 and TRIZMA buffer at pH 7.4 assessed as (S)-2-((((2R,3R,4R,5R)-5-(2-amino-6-methoxy-9H-purin-9-yl)-3,4-dihydroxy-4-methyltetrahydrofuran-2-yl)methoxy)oxidophosphorylamino)propanoate level at 6.95 ppm at pH 7.4 after 1 hr by 31P NMR in presence of carboxypeptidase Y; format: physicochemical; conditions: pH 7.4, 1 h; in short: as §2
Serum = assay: Stability in human serum incubated for 12 hrs by [31P] NMR spectroscopy; format: ADME, cell-free
[12] = Stability in phosphate buffer at pH 7 after 14 hrs by [31P] NMR spectroscopy; format: physicochemical; conditions: pH 7, 14 h
[13] = Stability in citric acid-HCl buffer at pH 2 incubated for 14 hrs at 37 or 47 degC by [31P] NMR spectroscopy; format: physicochemical; conditions: pH 2, 14 h
In short: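 Compound in citric acid−HCl buffer pH 2, held at 37 or 47 °C and monitored by ³¹P NMR over 14 h.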

[14] = Stability of the compound in triethylammonium bicarbonate buffer assessed as compound decomposition at pH 8.5 incubated at 37 degC by [31P] NMR spectroscopy; format: physicochemical; in short: as §3

| Structure (SMILES) | Tmax (Liver [1]) [h] | CC50 at 72 h [2] [nM] | EC50 (Hepatitis C virus) [nM] | EC90 (Hepatitis C virus) [nM] | Cmax (Liver [3]) [ng/g] | Clast (Liver [4]) [ng/g] | AUCt (Liver [5]) [ng·h/g] | selectivity ratio [6] | Stability [7] | Drug metabolism [8] | Stability [9] | Stability [10] | Drug metabolism [11] | Stability (Serum) | Stability [12] | Stability [13] | Stability [14] |
| --- | --- | --- | --- | --- | --- | --- | --- | --- | --- | --- | --- | --- | --- | --- | --- | --- | --- |
| CCC(C)OC(=O)[C@H](C)NP(=O)(N[C@@H](C)C(=O)OC(C)CC)OC[C@H]1O[C@@H](n2cnc3c(OC)nc(N)nc32)[C@](C)(O)[C@@H]1O (mixture of isomers) | 8 | > 100000 | 150 | 530 | 907.7 | 538.7 | 16252 |  |  |  |  |  |  |  |  |  |  |
| COc1nc(N)nc2c1ncn2[C@@H]1O[C@H](COP(=O)(N[C@@H](C)C(=O)OC2CCCC2)N[C@@H](C)C(=O)OC2CCCC2)[C@@H](O)[C@@]1(C)O (mixture of isomers) | 8 | > 100000 | 60 | 220 | 1523.3 | 610 | 24546 |  |  |  |  |  |  |  |  |  |  |
| COc1nc(N)nc2c1ncn2[C@@H]1O[C@H](COP(=O)(N[C@@H](C)C(=O)OC2Cc3ccccc3C2)N[C@@H](C)C(=O)OC2Cc3ccccc3C2)[C@@H](O)[C@@]1(C)O (mixture of isomers) | 24 | 70000 | 580 | 1300 | 632 | 632 | 10642 |  |  |  |  |  |  |  |  |  |  |
| COc1nc(N)nc2c1ncn2[C@@H]1O[C@H](COP(=O)(N[C@@H](C)C(=O)OCC(C)(C)C)N[C@@H](C)C(=O)OCC(C)(C)C)[C@@H](O)[C@@]1(C)O (mixture of isomers) | 8 | > 100000 | 60 | 200 | 1580 | 800 | 25147 | > 1600 | Stable | Active | Stable | Stable | Active | Stable | Stable | Stable | Stable |
| COc1nc(N)nc2c1ncn2[C@@H]1O[C@H](COP(=O)(N[C@H](C)C(=O)OCC(C)(C)C)N[C@H](C)C(=O)OCC(C)(C)C)[C@@H](O)[C@@]1(C)O (mixture of isomers) | 8 | > 100000 | 110 | 500 | 598.3 | 441.7 | 11608 |  |  |  |  |  |  |  |  |  |  |
| CC[C@H](C)[C@H](NP(=O)(N[C@H](C(=O)OC1CCCCC1)[C@@H](C)CC)OC[C@H]1O[C@@H](n2cnc3c(OC)nc(N)nc32)[C@](C)(O)[C@@H]1O)C(=O)OC1CCCCC1 (mixture of isomers) |  | 14000 | 4000 | 7100 |  |  |  | 4 |  |  |  |  |  |  |  |  |  |
| COc1nc(N)nc2c1ncn2[C@@H]1O[C@H](COP(=O)(N[C@H](C(=O)OCc2ccccc2)C(C)C)N[C@H](C(=O)OCc2ccccc2)C(C)C)[C@@H](O)[C@@]1(C)O (mixture of isomers) | 4 | 49000 | 120 | 660 | 359.5 | 73.6 | 4478 |  |  |  |  |  |  |  |  |  |  |
